Among the data in ChEMBL document CHEMBL3627623, “Catecholic amides as potential selective phosphodiesterase 4D inhibitors: Design, synthesis, pharmacological evaluation and structure-activity relationships” (Bioorg Med Chem, 2015) are IC50, inhibition and Ratio IC50 values, retold here.

One experiment has as its target Phosphodiesterase 4 (Homo sapiens, UniProt P27815+Q08499+Q07343+Q08493). The experiment can be described thus: Inhibition of core catalytic domains of human PDE4 using AM-Cyclic-3',5'-AMP after 60 mins by fluorescence polarization assay. It is filed as protein assay.
In experiment [1] the target is 3',5'-cyclic-AMP phosphodiesterase 4B (Homo sapiens, UniProt Q07343). The experiment can be described thus: Inhibition of human full-length PDE4B1 using AM-Cyclic-3',5'-AMP after 60 mins by fluorescence polarization assay.
In experiment [2] the target is 3',5'-cyclic-AMP phosphodiesterase 4D (Homo sapiens, UniProt Q08499). The experiment can be described thus: Inhibition of human full-length PDE4D7 using AM-Cyclic-3',5'-AMP after 60 mins by fluorescence polarization assay. (Fluorescence polarisation rises when a labelled molecule tumbles more slowly, as on binding a larger partner.)
The target of experiment [3] is Dual specificity calcium/calmodulin-dependent 3',5'-cyclic nucleotide phosphodiesterase 1A (Homo sapiens) (UniProt P54750). The experiment can be described thus: Inhibition of human PDE1A using AM-Cyclic-3',5'-AMP at 10 uM after 60 mins by fluorescence polarization assay. The method, boiled down:
(§1)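 Recombinant human PDE isoforms in 40 mM MOPS pH 7.5, 0.5 mM EDTA, 15 mM MgCl2, 0.15 mg/mL BSA, 1 mM DTT, 0.05% Proclin 200. […] Final DMSO 1%; 60 min at 25 °C. Binding agent was added, then 1 h more. Fluorescence polarization read at ex 360/em 480 nm. IC50 or single-concentration % inhibition; mean of two experiments.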

For experiment [4], the target named is cGMP-specific 3',5'-cyclic phosphodiesterase (Homo sapiens) (UniProt O76074). The experiment can be described thus: Inhibition of human PDE5A using AM-Cyclic-3',5'-AMP at 10 uM after 60 mins by fluorescence polarization assay. Put shortly: as §1
For experiment [5], the target named is High affinity cAMP-specific and IBMX-insensitive 3',5'-cyclic phosphodiesterase 8A (Homo sapiens) (UniProt O60658). As to the kind of experiment: Inhibition of human PDE8A1 using AM-Cyclic-3',5'-AMP at 10 uM after 60 mins by fluorescence polarization assay. The method, boiled down: as §1
Experiment [6] has as its target High affinity cGMP-specific 3',5'-cyclic phosphodiesterase 9A (Homo sapiens) (UniProt O76083). As to the kind of experiment: Inhibition of human PDE9A2 using AM-Cyclic-3',5'-AMP at 10 uM after 60 mins by fluorescence polarization assay. The method, boiled down:
as §1

Experiment [7] deals with cAMP and cAMP-inhibited cGMP 3',5'-cyclic phosphodiesterase 10A (Homo sapiens) (UniProt Q9Y233). As to the kind of experiment: Inhibition of human PDE10A2 using AM-Cyclic-3',5'-AMP at 10 uM after 60 mins by fluorescence polarization assay. Put shortly: as §1
The target in experiment [8] is cGMP-dependent 3',5'-cyclic phosphodiesterase (Homo sapiens) (UniProt O00408). The following applies: 10 uM.
The target in experiment [9] is cGMP-inhibited 3',5'-cyclic phosphodiesterase 3B (Homo sapiens) (UniProt Q13370). The following applies: 10 uM.
Experiment [10] concerns the target High affinity 3',5'-cyclic-AMP phosphodiesterase 7A (Homo sapiens) (UniProt Q13946). The conditions noted are these: 10 uM.
Experiment [11] concerns the target Dual 3',5'-cyclic-AMP and -GMP phosphodiesterase 11A (Homo sapiens) (UniProt Q9HCR9). The following applies: 10 uM.
Experiment [12] is filed under the species Homo sapiens. The experiment can be described thus: Selectivity ratio of IC50 for human full-length PDE4B1 to IC50 for human full-length PDE4D7.
For experiment [13], the species on record is Homo sapiens. As to the kind of experiment: Selectivity ratio of IC50 for PDE4B2 (unknown origin) to IC50 for PDE4D3 (unknown origin).
Experiment [14] is filed under the species Homo sapiens. As to the kind of experiment: Selectivity ratio of IC50 for PDE4B (unknown origin) to IC50 for PDE4D (unknown origin).
Experiment [15] is filed under the species Homo sapiens. The experiment can be described thus: Selectivity ratio of IC50 for PDE4B2 (unknown origin) to IC50 for PDE4D4 (unknown origin).
For experiment [16], the species on record is Homo sapiens. As to the kind of experiment: Selectivity ratio of IC50 for PDE4B1 (unknown origin) to IC50 for PDE4D7 (unknown origin).

3',5'-cyclic-AMP phosphodiesterase 4B, sequence (Q07343 whole entry): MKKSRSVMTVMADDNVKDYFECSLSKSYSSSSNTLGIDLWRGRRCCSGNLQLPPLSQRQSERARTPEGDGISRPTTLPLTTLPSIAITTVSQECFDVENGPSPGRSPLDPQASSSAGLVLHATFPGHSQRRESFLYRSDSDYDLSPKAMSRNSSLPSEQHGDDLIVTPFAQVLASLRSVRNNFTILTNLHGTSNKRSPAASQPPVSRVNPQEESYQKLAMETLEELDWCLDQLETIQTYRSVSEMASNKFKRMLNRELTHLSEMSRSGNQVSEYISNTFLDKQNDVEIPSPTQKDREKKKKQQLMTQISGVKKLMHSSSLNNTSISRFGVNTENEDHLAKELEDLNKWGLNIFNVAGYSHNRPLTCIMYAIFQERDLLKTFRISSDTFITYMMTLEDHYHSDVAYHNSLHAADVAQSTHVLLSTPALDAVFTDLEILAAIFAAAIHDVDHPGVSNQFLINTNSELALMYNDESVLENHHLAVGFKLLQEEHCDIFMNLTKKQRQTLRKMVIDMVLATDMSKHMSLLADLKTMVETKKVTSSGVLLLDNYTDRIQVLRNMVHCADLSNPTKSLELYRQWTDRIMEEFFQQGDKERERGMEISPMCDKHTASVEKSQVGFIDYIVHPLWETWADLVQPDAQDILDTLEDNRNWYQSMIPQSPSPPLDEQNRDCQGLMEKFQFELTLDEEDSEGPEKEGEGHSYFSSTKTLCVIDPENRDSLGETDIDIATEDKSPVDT
3',5'-cyclic-AMP phosphodiesterase 4D, sequence (Q08499 whole entry): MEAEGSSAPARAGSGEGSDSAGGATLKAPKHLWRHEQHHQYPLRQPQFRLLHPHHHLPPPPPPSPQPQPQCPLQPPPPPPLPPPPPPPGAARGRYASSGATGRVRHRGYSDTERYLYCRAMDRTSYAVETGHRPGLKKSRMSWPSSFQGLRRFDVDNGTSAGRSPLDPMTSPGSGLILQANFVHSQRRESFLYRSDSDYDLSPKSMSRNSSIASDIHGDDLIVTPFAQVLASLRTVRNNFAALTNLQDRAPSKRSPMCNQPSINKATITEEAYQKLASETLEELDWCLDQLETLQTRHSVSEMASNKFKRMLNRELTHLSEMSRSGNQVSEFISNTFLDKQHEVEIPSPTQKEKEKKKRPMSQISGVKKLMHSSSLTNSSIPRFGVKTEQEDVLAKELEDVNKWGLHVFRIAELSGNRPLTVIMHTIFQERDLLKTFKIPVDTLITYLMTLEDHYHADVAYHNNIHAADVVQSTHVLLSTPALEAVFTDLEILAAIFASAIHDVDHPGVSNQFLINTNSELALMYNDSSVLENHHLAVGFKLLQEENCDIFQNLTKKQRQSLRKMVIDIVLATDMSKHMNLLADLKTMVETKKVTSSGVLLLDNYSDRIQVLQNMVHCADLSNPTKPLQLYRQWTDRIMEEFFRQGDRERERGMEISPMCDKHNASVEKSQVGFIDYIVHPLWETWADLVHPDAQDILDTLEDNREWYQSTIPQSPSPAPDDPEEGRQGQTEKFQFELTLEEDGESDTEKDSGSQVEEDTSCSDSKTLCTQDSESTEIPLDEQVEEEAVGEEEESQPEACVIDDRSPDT
Dual specificity calcium/calmodulin-dependent 3',5'-cyclic nucleotide phosphodiesterase 1A (Homo sapiens), sequence (P54750 whole entry, canonical isoform): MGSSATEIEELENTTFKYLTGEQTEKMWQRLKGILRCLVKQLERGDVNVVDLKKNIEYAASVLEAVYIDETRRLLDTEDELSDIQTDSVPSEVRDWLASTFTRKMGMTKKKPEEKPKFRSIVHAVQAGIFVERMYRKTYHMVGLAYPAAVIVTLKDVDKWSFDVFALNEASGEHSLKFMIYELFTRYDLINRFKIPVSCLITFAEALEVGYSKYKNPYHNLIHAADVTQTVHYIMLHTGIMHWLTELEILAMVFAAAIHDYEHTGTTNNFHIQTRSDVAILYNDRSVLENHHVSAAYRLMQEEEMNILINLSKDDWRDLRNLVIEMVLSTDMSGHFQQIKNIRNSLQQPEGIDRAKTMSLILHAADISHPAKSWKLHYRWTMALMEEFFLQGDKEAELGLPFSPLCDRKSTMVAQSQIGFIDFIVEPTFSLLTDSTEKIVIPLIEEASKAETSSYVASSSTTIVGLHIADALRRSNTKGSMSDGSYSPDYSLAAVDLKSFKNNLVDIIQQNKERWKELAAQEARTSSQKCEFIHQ
High affinity cGMP-specific 3',5'-cyclic phosphodiesterase 9A (Homo sapiens), sequence (O76083 whole entry): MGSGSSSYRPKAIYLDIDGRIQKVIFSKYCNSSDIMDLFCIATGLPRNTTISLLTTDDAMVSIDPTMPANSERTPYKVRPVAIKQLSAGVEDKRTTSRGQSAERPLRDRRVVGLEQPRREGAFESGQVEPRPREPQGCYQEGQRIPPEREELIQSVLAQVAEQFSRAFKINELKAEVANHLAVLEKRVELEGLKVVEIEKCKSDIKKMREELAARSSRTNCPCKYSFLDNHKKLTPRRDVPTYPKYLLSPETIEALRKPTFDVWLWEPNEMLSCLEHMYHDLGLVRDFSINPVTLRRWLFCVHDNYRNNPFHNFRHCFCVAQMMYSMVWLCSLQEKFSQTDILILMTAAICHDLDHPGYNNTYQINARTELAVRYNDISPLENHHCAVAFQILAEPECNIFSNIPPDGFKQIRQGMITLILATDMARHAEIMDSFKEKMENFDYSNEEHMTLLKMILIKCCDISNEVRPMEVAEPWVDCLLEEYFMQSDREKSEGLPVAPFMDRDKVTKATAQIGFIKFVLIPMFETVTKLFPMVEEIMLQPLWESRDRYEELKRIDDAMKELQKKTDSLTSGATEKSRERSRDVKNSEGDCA
High affinity 3',5'-cyclic-AMP phosphodiesterase 7A (Homo sapiens), sequence (Q13946 whole entry): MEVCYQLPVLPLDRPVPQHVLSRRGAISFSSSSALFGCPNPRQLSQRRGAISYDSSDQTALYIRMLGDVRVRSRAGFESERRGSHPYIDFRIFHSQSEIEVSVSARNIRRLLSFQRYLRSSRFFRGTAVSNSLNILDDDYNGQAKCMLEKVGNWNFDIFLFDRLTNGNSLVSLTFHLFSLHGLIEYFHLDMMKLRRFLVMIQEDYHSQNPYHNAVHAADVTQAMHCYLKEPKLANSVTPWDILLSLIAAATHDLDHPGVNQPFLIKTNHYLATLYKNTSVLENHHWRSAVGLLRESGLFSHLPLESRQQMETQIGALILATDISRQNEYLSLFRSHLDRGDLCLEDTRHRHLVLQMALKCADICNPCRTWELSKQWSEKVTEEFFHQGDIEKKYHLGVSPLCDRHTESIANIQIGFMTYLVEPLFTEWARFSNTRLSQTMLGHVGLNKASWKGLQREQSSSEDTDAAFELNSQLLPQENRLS
Dual 3',5'-cyclic-AMP and -GMP phosphodiesterase 11A (Homo sapiens), sequence (Q9HCR9 whole entry, looked up): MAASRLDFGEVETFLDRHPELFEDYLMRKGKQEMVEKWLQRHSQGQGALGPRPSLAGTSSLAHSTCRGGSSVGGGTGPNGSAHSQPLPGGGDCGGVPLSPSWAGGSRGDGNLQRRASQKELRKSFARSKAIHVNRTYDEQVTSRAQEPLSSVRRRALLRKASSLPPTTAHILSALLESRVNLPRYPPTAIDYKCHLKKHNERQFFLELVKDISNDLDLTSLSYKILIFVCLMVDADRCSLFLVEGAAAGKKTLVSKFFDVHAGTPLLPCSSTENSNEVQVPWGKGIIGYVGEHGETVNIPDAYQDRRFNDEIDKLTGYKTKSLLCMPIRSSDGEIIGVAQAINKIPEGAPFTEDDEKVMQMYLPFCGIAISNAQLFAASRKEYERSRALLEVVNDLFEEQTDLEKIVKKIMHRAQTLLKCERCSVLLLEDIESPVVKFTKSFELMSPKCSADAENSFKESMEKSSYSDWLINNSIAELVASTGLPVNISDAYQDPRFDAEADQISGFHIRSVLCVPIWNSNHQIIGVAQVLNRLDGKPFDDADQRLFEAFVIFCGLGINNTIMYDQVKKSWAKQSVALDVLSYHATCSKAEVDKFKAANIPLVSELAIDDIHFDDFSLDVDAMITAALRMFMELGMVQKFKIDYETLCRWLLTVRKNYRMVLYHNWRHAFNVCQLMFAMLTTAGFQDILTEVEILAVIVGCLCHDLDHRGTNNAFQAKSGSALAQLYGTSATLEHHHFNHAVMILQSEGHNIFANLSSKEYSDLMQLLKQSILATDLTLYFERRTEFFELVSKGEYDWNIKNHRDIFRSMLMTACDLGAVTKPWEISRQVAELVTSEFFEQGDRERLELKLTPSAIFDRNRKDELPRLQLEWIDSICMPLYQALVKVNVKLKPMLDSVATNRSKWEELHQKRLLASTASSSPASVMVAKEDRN
cGMP-dependent 3',5'-cyclic phosphodiesterase (Homo sapiens), sequence (O00408 whole entry): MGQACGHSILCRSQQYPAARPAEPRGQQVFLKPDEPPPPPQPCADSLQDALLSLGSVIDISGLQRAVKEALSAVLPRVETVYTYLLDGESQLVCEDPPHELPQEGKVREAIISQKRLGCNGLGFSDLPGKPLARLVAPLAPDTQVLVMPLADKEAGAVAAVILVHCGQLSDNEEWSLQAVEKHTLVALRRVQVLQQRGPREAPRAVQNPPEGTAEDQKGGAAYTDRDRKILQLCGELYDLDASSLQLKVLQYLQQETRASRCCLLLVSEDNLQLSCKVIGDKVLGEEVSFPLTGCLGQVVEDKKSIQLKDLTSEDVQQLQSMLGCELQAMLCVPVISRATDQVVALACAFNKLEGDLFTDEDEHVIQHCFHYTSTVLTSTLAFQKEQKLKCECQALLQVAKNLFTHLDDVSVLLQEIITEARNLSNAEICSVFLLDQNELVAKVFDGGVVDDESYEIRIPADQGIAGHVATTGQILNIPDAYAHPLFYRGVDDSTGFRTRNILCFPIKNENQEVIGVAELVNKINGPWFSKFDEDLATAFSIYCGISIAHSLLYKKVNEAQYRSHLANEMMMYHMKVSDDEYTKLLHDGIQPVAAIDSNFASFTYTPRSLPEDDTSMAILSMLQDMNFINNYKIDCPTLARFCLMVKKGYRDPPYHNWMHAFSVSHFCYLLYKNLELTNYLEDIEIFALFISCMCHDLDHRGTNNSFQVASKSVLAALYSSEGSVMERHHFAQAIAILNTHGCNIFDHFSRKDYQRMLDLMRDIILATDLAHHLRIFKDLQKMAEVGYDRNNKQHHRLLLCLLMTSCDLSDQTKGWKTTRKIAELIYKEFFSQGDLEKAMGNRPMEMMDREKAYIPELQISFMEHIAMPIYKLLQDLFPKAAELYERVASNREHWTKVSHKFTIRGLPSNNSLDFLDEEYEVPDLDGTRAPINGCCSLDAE

The molecule `O=C(NCc1ccccc1)c1ccc(OC(F)F)c(OCC2CC2)c1` returned an IC50 on Phosphodiesterase 4 of 2.1 µM.

`COc1ccccc1OCCNC(=O)c1ccc(OC)c(OCC2CC2)c1`: the 50% inhibitory concentration (IC50) on Phosphodiesterase 4 was 11.1 µM.

With `COc1ccc(CNC(=O)c2ccc(OC(F)F)c(OC3CCCC3)c2)cc1`, the results for the concentration for half-maximal inhibition (IC50) (against Phosphodiesterase 4; in [1]; in [2]) were 1.1 µM, 0.976 µM and 0.094 µM, respectively. For the same molecule, the inhibition was 11% in [3]; 16% in experiment [4]; 10% in experiment [5]; 6% in experiment [6]; 1% in experiment [7]; 2% in experiment [8]. In addition, the inhibition came out at 2% in experiment [9], 3% in [10] and 2% in [11].

Molecule `COc1ccccc1OCCNC(=O)c1ccc(OC)c(OC2CCCC2)c1` showed an IC50 on Phosphodiesterase 4 of 18.3 µM.

With `COc1ccc(CNC(=O)c2ccc(OC)c(OCC3CC3)c2)cc1`, the IC50 at Phosphodiesterase 4 came to 0.91 µM; in experiment [1], 1.09 µM; in [2], 0.342 µM. Besides, the Ratio IC50 in the experiment listed under Homo sapiens [12] is 3.2.

For the molecule `COc1ccc(CNC(=O)c2ccc(OC(F)F)c(OCC3CC3)c2)cc1`, the results for the IC50 (at Phosphodiesterase 4; in experiment [1]; in experiment [2]) were 0.41 µM, 0.301 µM and 0.108 µM, respectively. In the experiment filed under Homo sapiens [12], the Ratio IC50 is 2.8.

With `COc1ccc(CNC(=O)c2ccc(OC(F)F)c(OCC3CC3)c2)cc1OC`, on Phosphodiesterase 4, the IC50 was > 100 µM.

In the case of `COc1ccc(CNC(=O)c2ccc(OC)c(OCC3CC3)c2)cc1OC`, the IC50 at Phosphodiesterase 4 is > 100 µM.

In turn, `COc1ccccc1OCCNC(=O)c1ccc(OC(F)F)c(OCC2CC2)c1` registered an IC50 on Phosphodiesterase 4 of 6.9 µM.

In the case of `COc1ccc(/C=N/OCC(O)CNN2CC(C)OC(C)C2)cc1OC1CCCC1` (stereo not drawn), the Ratio IC50 in the experiment listed under Homo sapiens [13] stood at 85.

In the case of `COc1ccc([C@H](C)NC(=O)c2cccnc2Oc2ccc(F)cc2)cc1`, the Ratio IC50 in the experiment listed under Homo sapiens [14] was determined as 142.

In turn, `O=C(NCc1ccccc1)c1ccc(OC(F)F)c(OC2CCCC2)c1` gave an IC50 against Phosphodiesterase 4 of 2.2 µM.

As to `COc1ccccc1OCCNC(=O)c1ccc(OC(F)F)c(OC2CCCC2)c1`, the IC50 against Phosphodiesterase 4 was determined as 12.4 µM.

With `COc1ccc(CNC(=O)c2ccc(OC(F)F)c(OC3CCCC3)c2)cc1OC`, at Phosphodiesterase 4, the IC50 is > 100 µM.

For `COc1ccc(CNC(=O)c2ccc(OC)c(OC3CCCC3)c2)cc1OC`, the concentration for half-maximal inhibition (IC50) against Phosphodiesterase 4 is > 100 µM.

As for `COc1ccccc1OCCNc1ccc(=O)n(Cc2ccc(OC)c(-c3cccc(Cl)c3)c2)n1`, in the experiment listed under Homo sapiens [15], the Ratio IC50 is 13.

On to `COc1ccc(CNC(=O)c2ccc(OC)c(OC3CCCC3)c2)cc1`, for which the IC50 was 0.96 µM against Phosphodiesterase 4, 1.03 µM in experiment [1] and 0.284 µM in experiment [2]. Moreover, the Ratio IC50 in the experiment filed under Homo sapiens [12] was determined as 3.6.

Regarding `COc1ccc(Cc2ccc(NC(N)=O)cc2)cc1-c1cccc(Cl)c1`, in the experiment listed under Homo sapiens [16], the Ratio IC50 is 54.

What is called IC50 is the midpoint of a concentration-inhibition curve. Low readings indicate higher potency, high ones lower potency. The term inhibition denotes the change of the read-out against control, counted positive when it falls.
